Activity calls are given as the source filed them. No cut-off for these calls is given here.

Assay [1] deals with T1, Glycogen phosphorylase, muscle form (Oryctolagus cuniculus, UniProt P00489).
T1 sequence (P00489 whole entry): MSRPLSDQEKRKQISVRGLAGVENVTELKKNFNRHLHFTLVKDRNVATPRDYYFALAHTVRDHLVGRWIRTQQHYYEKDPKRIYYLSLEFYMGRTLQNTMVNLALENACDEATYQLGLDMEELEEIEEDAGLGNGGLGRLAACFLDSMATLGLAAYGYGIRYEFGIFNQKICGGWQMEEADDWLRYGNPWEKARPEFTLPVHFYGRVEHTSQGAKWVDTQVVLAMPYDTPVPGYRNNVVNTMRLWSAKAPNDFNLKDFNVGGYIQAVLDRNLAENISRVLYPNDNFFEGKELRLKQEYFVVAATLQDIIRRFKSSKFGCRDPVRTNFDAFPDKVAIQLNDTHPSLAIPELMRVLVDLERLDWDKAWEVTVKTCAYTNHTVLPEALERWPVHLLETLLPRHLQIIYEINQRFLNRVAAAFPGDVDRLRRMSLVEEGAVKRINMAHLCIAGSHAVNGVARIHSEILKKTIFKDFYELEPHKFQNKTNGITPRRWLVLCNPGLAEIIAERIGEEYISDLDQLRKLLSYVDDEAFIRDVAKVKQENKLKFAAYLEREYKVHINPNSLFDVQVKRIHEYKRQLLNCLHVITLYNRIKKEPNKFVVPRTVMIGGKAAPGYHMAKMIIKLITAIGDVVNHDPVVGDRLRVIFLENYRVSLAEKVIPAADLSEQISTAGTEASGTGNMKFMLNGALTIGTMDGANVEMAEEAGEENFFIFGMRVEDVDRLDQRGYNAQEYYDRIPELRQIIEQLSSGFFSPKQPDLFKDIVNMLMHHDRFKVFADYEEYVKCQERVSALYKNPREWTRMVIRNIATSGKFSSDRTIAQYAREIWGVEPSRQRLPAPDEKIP
Nature of the assay: Competitive inhibition of rabbit muscle glycogen phosphorylase-b in presence of varying levels of glucose-1-phosphate and constant concentration of glycogen and AMP preincubated for 15 mins with AMP and glycogen followed by glucose-1-phosphate addition by Lineweaver-Burk plot method. A digest of the protocol: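 Rabbit skeletal muscle GPb, 3 μg/mL, at 30 °C in the glycogen-synthesis direction. Buffer: 30 mM imidazole/HCl pH 6.8, 60 mM KCl, 0.6 mM EDTA, 0.6 mM DTT, 0.2% glycogen, 1 mM AMP. Glc-1-P at 2, 3, 4, 6 or 10 mM, added after 15 min enzyme–glycogen preincubation. Pi read at 850 nm by molybdate method from 1–4 min samples. Ki from 1/v vs [inhibitor]; three independent experiments, mean ± SD.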

Assay [2] deals with T2, Glycogen phosphorylase, liver form (Homo sapiens, UniProt P06737).
T2 sequence (P06737 whole entry): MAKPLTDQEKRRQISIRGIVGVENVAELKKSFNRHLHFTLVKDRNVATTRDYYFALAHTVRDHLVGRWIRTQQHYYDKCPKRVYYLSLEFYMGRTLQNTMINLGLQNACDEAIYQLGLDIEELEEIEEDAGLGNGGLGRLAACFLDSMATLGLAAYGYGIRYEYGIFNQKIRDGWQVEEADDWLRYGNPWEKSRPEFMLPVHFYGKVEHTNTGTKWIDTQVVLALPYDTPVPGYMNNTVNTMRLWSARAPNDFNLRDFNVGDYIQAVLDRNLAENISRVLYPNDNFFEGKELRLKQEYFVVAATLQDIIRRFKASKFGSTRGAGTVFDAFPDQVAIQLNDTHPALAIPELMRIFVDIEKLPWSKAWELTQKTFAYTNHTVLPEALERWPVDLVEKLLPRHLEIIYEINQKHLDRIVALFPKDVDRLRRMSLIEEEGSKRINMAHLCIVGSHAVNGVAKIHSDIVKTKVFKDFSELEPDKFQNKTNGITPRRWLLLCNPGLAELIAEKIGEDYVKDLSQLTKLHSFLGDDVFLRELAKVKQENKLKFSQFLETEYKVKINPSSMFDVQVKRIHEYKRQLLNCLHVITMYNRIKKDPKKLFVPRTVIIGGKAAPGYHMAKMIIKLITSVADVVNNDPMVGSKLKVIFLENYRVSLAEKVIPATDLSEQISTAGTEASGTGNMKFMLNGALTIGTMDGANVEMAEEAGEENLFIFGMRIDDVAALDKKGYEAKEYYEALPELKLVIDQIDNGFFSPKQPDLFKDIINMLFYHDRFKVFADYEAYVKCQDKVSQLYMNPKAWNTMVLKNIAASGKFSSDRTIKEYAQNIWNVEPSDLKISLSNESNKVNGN
Nature of the assay: Competitive inhibition of 6xHis-tagged human liver glycogen phosphorylase-a expressed in Escherichia coli BL21 Gold (DE3) assessed as release of inorganic phosphate using varying levels of glucose-1-phosphate and constant concentration of AMP and glycogen preincubated for 15 mins with AMP and glycogen followed by glucose-1-phosphate addition by Lineweaver-Burk plot method.

Assay [3] addresses T1, Glycogen phosphorylase, muscle form. Nature of the assay: Competitive inhibition of rabbit muscle glycogen phosphorylase-a in presence of varying levels of glucose-1-phosphate and constant concentration of glycogen and AMP preincubated for 15 mins with AMP and glycogen followed by glucose-1-phosphate addition by Lineweaver-Burk plot method. A digest of the protocol: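 Rabbit muscle GPa at 3 μg/mL, 30 °C, synthesis direction. Medium: 30 mM imidazole/HCl pH 6.8, 60 mM KCl, 0.6 mM EDTA, 0.6 mM DTT, 0.2% glycogen. Enzyme–glycogen preincubated 15 min before Glc-1-P start. Samples at 1, 2, 3, 4 min quenched in SDS; phosphate measured at 850 nm. Ki derived from 1/v vs inhibitor concentration; three independent runs, mean ± SD.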

The target is the same in assay [4]. The assay is described as follows: Inhibition of rabbit muscle glycogen phosphorylase.
For assay [5] the target is unchanged.
The target of assay [6] is T3, Glycogen phosphorylase, muscle form (Oryctolagus cuniculus) (UniProt P00489).
T3 sequence (whole entry): T1 sequence (P00489 whole entry)
The assay is described as follows: Competitive inhibition of rabbit muscle glycogen phosphorylase-b at 625 uM in presence of varying levels of glucose-1-phosphate and constant concentration of glycogen and AMP preincubated for 15 mins with AMP and glycogen followed by glucose-1-phosphate addition by Lineweaver-Burk plot method.

Assay [7] concerns the target T2, Glycogen phosphorylase, liver form. Nature of the assay: Competitive inhibition of human liver glycogen phosphorylase-a assessed as release of inorganic phosphate using varying levels of glucose-1-phosphate and constant concentration of AMP and glycogen preincubated for 15 mins with AMP and glycogen followed by glucose-1-phosphate addition.

Usually Ki stands for a dissociation constant, usually derived from enzyme kinetics or from competition with a known ligand. On to `N[C@@H]1[C@@H](O)[C@H](O)[C@@H](CO)O[C@H]1c1nc2ccccc2[nH]1`, for which, in assay [1], the Ki came to 107 µM.
As to `N[C@@H]1[C@@H](O)[C@H](O)[C@@H](CO)O[C@H]1c1nc(-c2ccccc2)n[nH]1`, the figures for the Ki in assay [2], in assay [3] and in assay [1] were 30.8 µM, 30.2 µM and 35.2 µM, respectively.
In turn, `O[C@@H]1[C@@H](O)[C@H](c2nc(-c3ccccc3)c[nH]2)OC[C@H]1O` registered a Ki in assay [4] of 800 µM.
In turn, `O=c1[nH]c(=O)n([C@@H]2O[C@H](CO)[C@@H](O)[C@H](O)[C@H]2O)cc1F` showed a Ki in assay [5] of 5.5 to 7.9 µM.
On to `O[C@@H]1[C@@H](O)[C@H](c2nc(-c3ccc4ccccc4c3)n[nH]2)OC[C@H]1O`, for which the affinity in assay [4], expressed as Ki, was 491 µM.
As for `N[C@@H]1[C@@H](O)[C@H](O)[C@@H](CO)O[C@H]1c1nc(-c2ccccc2)c[nH]1`, the Ki in assay [2] came out at 2.73 µM; in assay [3], 3.11 µM; in assay [1], 2.67 µM.
In the case of `N[C@@H]1[C@@H](O)[C@H](O)[C@@H](CO)O[C@H]1n1cc(-c2ccccc2)nn1`, the inhibition entry in assay [6] is “inactive”.
For the compound `N[C@@H]1[C@@H](O)[C@H](O)[C@@H](CO)O[C@H]1c1nc(-c2ccc3ccccc3c2)c[nH]1`, the Ki in assay [2] amounted to 0.143 µM; in assay [3], 0.125 µM; in assay [1], 0.191 µM.
Taken in the same sequence, the figures for `N[C@@H]1[C@@H](O)[C@H](O)[C@@H](CO)O[C@H]1c1nc(-c2ccc3ccccc3c2)n[nH]1` were 7.6 µM, 5.3 µM and 4.8 µM.
`OC[C@H]1O[C@@H](c2nnc(-c3ccccc3)[nH]2)[C@H](O)[C@@H](O)[C@@H]1O`: in assay [7], the Ki is 1.35 µM.
Regarding `O[C@@H]1[C@@H](O)[C@H](c2nc(-c3ccc4ccccc4c3)c[nH]2)OC[C@H]1O`, in assay [4], the Ki was determined as 100 µM.
As to `N[C@@H]1[C@@H](O)[C@H](O)[C@@H](CO)O[C@H]1n1cc(-c2ccc3ccccc3c2)nn1`, the Ki in assay [1] amounted to 354 µM.
In assay [5], `O=c1[nH]c(=O)n([C@@H]2O[C@H](CO)[C@@H](O)[C@@H](CO)[C@H]2O)cc1F` displayed a Ki of 27.1 µM.
